Rows were chosen to be rich in hits. Some 3.7% of all compounds tested hit in one or more screens of this group.
Beta2AR agonist: activates human beta-2 adrenergic receptor causing internalization; P07550; hit rate 0.43% among 340,000; response, % (test concentration not listed); AID 504454; Am2.2-beta2AR cells, FAP receptor internalization, flow cytometry;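 active = response above a set limit, near 3 SD of response in nonfluorescent compounds, cut at about 42% in these data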
Dynein cargo inh: dynein cargo transport inhibition; 3617.4 mouse cells, GR-EGFP nuclear translocation imaging; test concentration mostly 20 µM; stimulated with dexamethasone, 1 µM; hits give low values; z-score, hits read low; hit rate 0.47% among 220,000; AID 1381;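 active = plate z-score of nuclear minus cytoplasmic receptor signal below a set negative limit, without overly bright fluorescence or cell loss, cut at about -3.5 in these data, passing the limit was not always enough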;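 note: z-score of nuclear minus cytoplasmic ring GR-EGFP intensity difference per well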
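Buffer or medium – tet-free medium with charcoal-stripped serum · Signal – automated 10x imaging of fixed Hoechst-stained cells · Also added – dexamethasone agonist, 1.0 µM final, for 30 min · Incubation – induction 48 h, compound 1 h, agonist 30 min · Read-out – GR-EGFP nuclear translocation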
Mdm2-MdmX inh: disrupts the human Mdm2-MdmX interaction; SaOS-2 split-luciferase Mdm2/MdmX complementation, luminescence; inhibition, % at 8 µM; hit rate 3% among 330,000; O15151+Q00987;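 active = inhibition of at least 50% at 8 µM in the primary screen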
MDM2 E3 inh: blocks human Mdm2 ubiquitin ligase activity. Q00987. cell-based MDM2 ubiquitination luciferase reporter, 2 h; 0 = plate control, 100 = twice control, blank-subtracted. signal enhancement, % at 5 µM. hit rate 0.11% among 210,000. AID 1230;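 active = signal enhancement of 30% or more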;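 note: luminescence tracks abundance of the self-degrading MDM2-luciferase fusion protein; higher signal means inhibition of MDM2 E3 ligase activity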
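Assay system: mammalian cells stably expressing self-ubiquitinating, self-degrading MDM2 E3–luciferase fusion. Quantity: 2000 cells in each well. Medium: DMEM culture medium. Compound dosing: single-point 5 µM. Timing: cell settling 4 h, compound treatment 2 h, both 37 °C. Technique: luciferase luminescence. Read-out basis: percent signal gain over controls, blank-subtracted. Benchmarks: plate controls and plate blanks.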
UPR XBP1 act: activators of adaptive arm of unfolded protein response (XBP1) | hit rate 0.33% among 330,000 | AID 463104 | activation, % at 20 µM | CHO-XBP1 luciferase reporter, IRE1-XBP1 UPR activation, luminescence; percent of tunicamycin response, DMSO as zero;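 active = versus positive control, 20 µM dose yields 30% or more activation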
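Assay system: IRE1-XBP1 luciferase reporter CHO line. Input: 1000 cells/well. Buffer or medium: F12 with 10% serum. Doses: 20 µM, 1% DMSO. Times: overnight seeding at 37 °C, 6 h compound treatment at 37 °C. Technique: Steady-Glo luciferase glow luminescence, 10 min after reagent addition.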
CHOP UPR activ: apoptotic UPR (CHOP) activation | CHO-CHOP luciferase reporter, luminescence; percent of tunicamycin response over DMSO baseline | activation, % at 10 µM | hit rate 0.34% among 330,000 | AID 449763;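 active = at 10 µM dose, activation of 40% or more, normalized to positive control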
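Material: CHO-CHOP cells, stable luciferase reporter of PERK-eIF2a-CHOP signalling; quantity: 500 reporter cells seeded per well; buffer or medium: F12 medium containing 10% fetal bovine serum; compound: one dose, 10 µM in 0.5% DMSO; incubation: 6 h compound treatment, 37 °C; measured by: Steady-Glo luciferase luminescence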
Mdm2-MdmX conf: confirmation of human Mdm2/MdmX interaction inhibitors | Mdm2-MdmX binding, luminescent assay | inhibition, % at 8 µM | shares compounds with Mdm2-MdmX inh | hit rate 55% among 10,000 | AID 489028; in the data active = inhibition above about 40%
FLuc counter: full-length luciferase inhibition in Mdm2/MdmX counter-screen | hit rate 77% among 6,200 | shares compounds with Mdm2-MdmX inh | inhibition, % at 8 µM | SaOS-2 full-length luciferase counterscreen, luminescence;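 active = mean inhibition at 8 µM reaching about 37%, which flags the compound as non-specific, limit read from the data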;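 note: p53-null SaOS-2 cells with luciferase driven by a doxycycline-inducible promoter; compound on cells about two nights before reading with doxycycline added after day one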
Each line names hits and unclear results; the compound was inactive in the other large screens (follow-up assays come after a bar, where shown).

Cc1csc(NC(=O)CSc2nsc(SCC(=O)Nc3nc(C)cs3)c2C#N)n1	none
COc1ccc(/C=N/N=C2/NC(=O)C(c3ccccc3)(c3ccccc3)S2)cc1	Mdm2-MdmX inh 61 | Mdm2-MdmX conf inactive
Cc1ccc(CNCc2cc3c(C(C)(C)C)nn(-c4ccccc4)c3[nH]c2=O)cc1	Mdm2-MdmX inh 50 | Mdm2-MdmX conf inactive
COc1ccc(N2C(=O)CC(Sc3n[nH]c(-c4ccccc4)n3)C2=O)cc1 (stereo unspecified)	none
Cc1ccc2c3c(cccc13)-c1ccccc1C2=O	none
O=C1/C(=C/c2ccc(Cl)cc2)SC(=S)N1CCC(=O)N1CCCCC1CCO (stereo unspecified)	none (no result: Dynein cargo inh, MDM2 E3 inh)
Oc1ccc(Cl)cc1/C=C/c1ccc2cccc(O)c2n1	Mdm2-MdmX inh 60.2 | Mdm2-MdmX conf inactive | FLuc counter 62.8
CS(=O)(=O)c1ccc(-c2sc3ccccc3c2C(=O)NCCCN2CCOCC2)cc1	none (no result: Dynein cargo inh, MDM2 E3 inh)
NNC(=O)CC(=O)NC1(Cc2ccc(O)cc2)CCCCC1	none
O=C(CSc1cccc2cccnc12)N/N=C/c1cccc(O)c1	none
Oc1ccc(-c2nc(-c3ccc(F)cc3)c(-c3ccncc3)[nH]2)cc1	Mdm2-MdmX inh 79 (no result: Dynein cargo inh, MDM2 E3 inh) | Mdm2-MdmX conf inactive | FLuc counter 75
Cc1c(CCOC(=O)CC23CC4CC(CC(C4)C2)C3)sc[n+]1CC(=O)c1ccccc1	Mdm2-MdmX inh 54 | Mdm2-MdmX conf inactive
COc1cc2nc(NC(=O)c3ccccc3)[nH]c(=O)c2cc1OC	none
COc1ccc(-c2cc3c(=O)n(CC(=O)NCCCc4ccccc4)ncn3n2)cc1	none (no result: Dynein cargo inh, MDM2 E3 inh)
N#C/C(=C\c1cccnc1)C(=O)Nc1ccc(O)cc1F	none (no result: Dynein cargo inh, MDM2 E3 inh)
Clc1cccc(-c2ccc(-c3nc4ccccn4c3NCc3ccccc3)cc2)c1	Mdm2-MdmX inh 59 (no result: Dynein cargo inh, MDM2 E3 inh) | Mdm2-MdmX conf inactive
Clc1cccc2c1Sc1ccccc1CC2N1CCNCC1 (stereo unspecified)	Mdm2-MdmX inh 66.0 | Mdm2-MdmX conf 73.1 | FLuc counter 47.0
Cc1c(C(=O)Nc2ccncc2)sc2nc(-c3ccc(F)cc3)cn12	Mdm2-MdmX inh 67.0 | Mdm2-MdmX conf inactive
CCc1ncc(CN2CCCCC2C(=O)Nc2ccc(Oc3ccccc3)nc2)cn1 (stereo unspecified)	none (no result: Dynein cargo inh, MDM2 E3 inh)
COCCn1c(=NC(=O)c2ccc(S(=O)(=O)N3CCc4ccccc4C3)cc2)sc2cc(OC)ccc21	Mdm2-MdmX inh 69 | Mdm2-MdmX conf inactive
O=C(Cn1c(C(F)(F)F)nc2ccccc21)N=Nc1c(O)[nH]c2ccc(Br)cc12	none
N#Cc1c(NCCN)nc(-c2ccccc2)c2c1CCCC2	Mdm2-MdmX inh 58 | Mdm2-MdmX conf inactive
C[n+]1c2n(c3ccccc31)N=C(c1ccc(-c3ccccc3)cc1)CS2	Mdm2-MdmX inh 80 | Mdm2-MdmX conf 61 | FLuc counter inactive
COc1ccc(C(=O)C(C)OC(=O)COc2ccccc2)cc1 (stereo unspecified)	none (no result: Dynein cargo inh, MDM2 E3 inh)
COC(=O)[C@H](Cc1ccccc1)NC(=O)NCCc1ccc(OC)cc1	none (no result: Dynein cargo inh, MDM2 E3 inh)
O=[N+]([O-])c1ccc(-c2nc(-c3cccs3)c(-c3cccs3)[nH]2)cc1	Mdm2-MdmX inh 56 | Mdm2-MdmX conf inactive
CCN1C(=O)c2ccccc2Sc2ccc(C(=O)NCCCN3CCCCC3)cc21	Mdm2-MdmX inh 50.7 (no result: Dynein cargo inh, MDM2 E3 inh) | Mdm2-MdmX conf inactive

Assay outcomes: PubChem, several laboratories
